Measured values published in ChEMBL document CHEMBL1121429, “Soft drugs. 1. Labile quaternary ammonium salts as soft antimicrobials” (J Med Chem, 1980).

Assays:
[1] = test system: Staphylococcus aureus; experiment: Sterilization time for contact germicidal efficiency (CGE) of salt was tested against at Staphylococcus aureus at pH 6.0, concentration 1007 ppm; assay type: functional, organism-based
[2] = test system: Bacillus subtilis
[3] = test system: Salmonella typhimurium
[4] = test system: Streptococcus pyogenes; experiment: Sterilization time for contact germicidal efficiency (CGE) of salt was tested against at Streptococcus pyogenes at pH 7.0, concentration 1031 ppm; assay type: functional, organism-based
[5] = test system: Pseudomonas aeruginosa; experiment: Sterilization time for contact germicidal efficiency (CGE) of salt was tested against at Pseudomonas aeruginosa at pH 7.0, concentration 1031 ppm; assay type: functional, organism-based
[6] = test system: Streptococcus pyogenes; experiment: Sterilization time for contact germicidal efficiency (CGE) of salt was tested against at Streptococcus pyogenes at pH 8.0, concentration 1042 ppm; assay type: functional, organism-based
[7] = test system: Pseudomonas aeruginosa
[8] = test system: Staphylococcus aureus; experiment: Sterilization time for contact germicidal efficiency (CGE) of salt was tested against at Staphylococcus aureus at pH 8.0, concentration 1042 ppm; assay type: functional, organism-based
[9] = test system: Streptococcus pyogenes; experiment: Sterilization time for contact germicidal efficiency (CGE) of salt was tested against at Streptococcus pyogenes at pH 6.0, concentration 1007 ppm; assay type: functional, organism-based
[10] = test system: Streptococcus pyogenes
[11] = test system: Pseudomonas aeruginosa; experiment: Sterilization time for contact germicidal efficiency (CGE) of salt was tested against at Pseudomonas aeruginosa at pH 8.0, concentration 1042 ppm; assay type: functional, organism-based
[12] = test system: Staphylococcus aureus; experiment: Sterilization time for contact germicidal efficiency (CGE) of salt was tested against Staphylococcus aureus at pH 7.0, concentration 1031 ppm; assay type: functional, organism-based
[13] = test system: Pseudomonas aeruginosa; experiment: Sterilization time for contact germicidal efficiency (CGE) of salt was tested against at Pseudomonas aeruginosa at pH 6.0, concentration 1007 ppm; assay type: functional, organism-based
[14] = test system: Staphylococcus aureus; experiment: Minimum inhibitory concentration of salt was tested against Staphylococcus aureus aureus at 0.1 M NaH2PO4 adjusted to pH 7.0; assay type: functional
Method in brief: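 Bacteria grown 18-20 h at 37 °C in tryptose phosphate broth, adjusted to OD650 0.01, then diluted into double-strength medium to about 2 × 10^5 viable organisms/mL. Compound in 0.1 M NaH2PO4 pH 7.0 was serially twofold diluted into sterile water and added 1:1 to the cultures. MIC read after 18-20 h at 37 °C, with viability, sterility and buffer controls.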

[15] = test system: Staphylococcus aureus; experiment: Sterilization time for contact germicidal efficiency (CGE) of salt was tested against at Staphylococcus aureus at pH 7.0, concentration 1031 ppm; assay type: functional, organism-based
[16] = test system: Streptococcus pyogenes; experiment: Sterilization time for contact germicidal efficiency (CGE) of salt was tested against Streptococcus pyogenes at pH 7.0, concentration 254 ppm; assay type: functional
[17] = test system: Staphylococcus aureus; experiment: Sterilization time for contact germicidal efficiency (CGE) of salt was tested against Staphylococcus aureus at pH 7.0, concentration 254 ppm; assay type: functional
[18] = test system: Pseudomonas aeruginosa; experiment: Sterilization time for contact germicidal efficiency (CGE) of salt was tested against Pseudomonas aeruginosa at pH 7.0, concentration 254 ppm; assay type: functional
[19] = test system: Pseudomonas aeruginosa; experiment: Minimum inhibitory concentration of salt was tested against Pseudomonas aeruginosa at 0.1 M NaH2PO4 adjusted to pH 7.0; assay type: functional
[20] = test system: Streptococcus pyogenes; experiment: Sterilization time for contact germicidal efficiency (CGE) of salt was tested against at Streptococcus pyogenes at pH 7.0, concentration 1116.0 ppm; assay type: functional
Method in brief: (§1)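 Streptococcus pyogenes ATCC 19615 overnight culture, 5 × 10^6 cfu/mL; 0.2 mL into 5 mL test solution of salt in buffer, left 30 min at room temperature beforehand. At timed intervals (0.5 to 30 min), a 3-mm loop was transferred to sterile nutrient broth and incubated at 37 °C for 7 days. Sterilization time is the shortest interval without growth; buffer-only and viability controls were run.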

[21] = test system: Salmonella typhimurium; experiment: Minimum inhibitory concentration of salt was tested against Salmonella Typhimurium […] at 0.1 M NaH2PO4 adjusted to pH 7.0; assay type: functional; conditions: Salmonella enterica
[22] = test system: Staphylococcus aureus; experiment: Sterilization time for contact germicidal efficiency (CGE) of salt was tested against Staphylococcus aureus at pH 7.0, concentration 1116.0 ppm; assay type: functional
Method in brief: (§2)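 Test solutions of the quaternary salt in buffer stood 30 min at room temperature. 0.2 mL of overnight broth culture was added to 5 mL of solution. Inocula: S. aureus ATCC 6538 6-8 × 10^6 cfu/mL, P. aeruginosa ATCC 9027 12-13 × 10^6/mL, S. pyogenes ATCC 19615 5 × 10^6 cfu/mL. At 0.5-30 min intervals a loop was subcultured into nutrient broth and incubated 7 days at 37 °C. Sterilization time is the first interval giving no growth.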

[23] = test system: Streptococcus pyogenes; experiment: Minimum inhibitory concentration of salt was tested against Streptococcus pyogenes aureus at 0.1 M NaH2PO4 adjusted to pH 7.0; assay type: functional
[24] = test system: Bacillus subtilis; experiment: Minimum inhibitory concentration of salt was tested against Bacillus subtilis at 0.1 M NaH2PO4 adjusted to pH 7.0; assay type: functional
[25] = test system: Pseudomonas aeruginosa; experiment: Sterilization time for contact germicidal efficiency (CGE) of salt was tested against at Pseudomonas aeruginosa at pH 7.0, concentration 1116.0 ppm; assay type: functional; method in brief: as §2
[26] = test system: Staphylococcus aureus; experiment: Sterilization time for contact germicidal efficiency (CGE) of salt was tested against Staphylococcus aureus at pH 7.0 in horse serum at contact time=15 min; assay type: functional
Method in brief: (§3)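 S. aureus ATCC 6538 CGE screen with solutions in 0.1 M NaH2PO4 pH 7.0 diluted with 10% horse serum in distilled water, adjusted to pH 7 with CO2. Contact times of 0-15 min were used. Overnight culture was added, and loop subcultures taken at 0.5-30 min were grown 7 days at 37 °C in nutrient broth. Sterilization time is the first interval giving no growth.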

[27] = test system: Staphylococcus aureus; experiment: Sterilization time for contact germicidal efficiency (CGE) of salt was tested against Staphylococcus aureus at pH 7.0, concentration 1027 ppm; assay type: functional; method in brief: as §2
[28] = test system: Staphylococcus aureus; experiment: Sterilization time for contact germicidal efficiency (CGE) of salt was tested against Staphylococcus aureus at pH 7.0 in water diluent; assay type: functional; method in brief: as §2
[29] = test system: Pseudomonas aeruginosa; experiment: (§4) Sterilization time for contact germicidal efficiency (CGE) of salt was tested against at Pseudomonas aeruginosa at pH 7.0, concentration 1027 ppm; assay type: functional; method in brief: as §2
[30] = test system: Pseudomonas aeruginosa; experiment: Sterilization time for contact germicidal efficiency (CGE) of salt was tested against at Pseudomonas aeruginosa at pH 6.0, concentration 1016 ppm; assay type: functional; method in brief: as §2
[31] = test system: Staphylococcus aureus; experiment: Sterilization time for contact germicidal efficiency (CGE) of salt was tested against Staphylococcus aureus at pH 7.0 in horse serum at contact time=0 min; assay type: functional; method in brief: as §3
[32] = test system: Streptococcus pyogenes; experiment: Sterilization time for contact germicidal efficiency (CGE) of salt was tested against at Streptococcus pyogenes at pH 7.0, concentration 1027 ppm; assay type: functional; method in brief: as §1
[33] = test system: Staphylococcus aureus; experiment: Sterilization time for contact germicidal efficiency (CGE) of salt was tested against at Staphylococcus aureus at pH 8.0, concentration 1022 ppm; assay type: functional
Method in brief: (§5)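 Staphylococcus aureus ATCC 6538, overnight broth culture at 6-8 × 10^6 cfu/mL; 0.2 mL inoculated into 5 mL of buffered quaternary salt solution pre-held 30 min at room temperature. Loop subcultures (3 mm) taken at 0.5-30 min intervals into nutrient broth, incubated at 37 °C for 7 days and read daily. The endpoint is the earliest time giving a growth-free subculture.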

[34] = test system: Staphylococcus aureus; experiment: Sterilization time for contact germicidal efficiency (CGE) of salt was tested against Staphylococcus aureus at pH 7.0 in horse serum at contact time=5 min; assay type: functional; method in brief: as §3
[35] = test system: Streptococcus pyogenes; experiment: Sterilization time for contact germicidal efficiency (CGE) of salt was tested against at Streptococcus pyogenes at pH 6.0, concentration 1016 ppm; assay type: functional; method in brief: as §1
[36] = test system: Staphylococcus aureus; experiment: Sterilization time for contact germicidal efficiency (CGE) of salt was tested against at Staphylococcus aureus at pH 6.0, concentration 1016 p.p.m.; assay type: functional; method in brief: as §5
[37] = test system: Staphylococcus aureus; experiment: Sterilization time for contact germicidal efficiency (CGE) of salt was tested against Staphylococcus aureus at pH 7.0 in horse serum at contact time=10 min; assay type: functional; method in brief: as §3
[38] = test system: Streptococcus pyogenes; experiment: Sterilization time for contact germicidal efficiency (CGE) of salt was tested against at Streptococcus pyogenes at pH 8.0, concentration 1022 ppm; assay type: functional; method in brief: as §1
[39] = test system: Staphylococcus aureus; experiment: Sterilization time for contact germicidal efficiency (CGE) of salt was tested against at Staphylococcus aureus at pH 7.0, concentration 1027 ppm; assay type: functional; method in brief: as §5
[40] = test system: Pseudomonas aeruginosa; experiment: as §4; assay type: functional; method in brief: as §2; remark: listed apart in the source
[41] = test system: Pseudomonas aeruginosa; experiment: Sterilization time for contact germicidal efficiency (CGE) of salt was tested against at Pseudomonas aeruginosa at pH 8.0, concentration 1022 ppm; assay type: functional
Method in brief: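 Pseudomonas aeruginosa ATCC 9027 overnight broth culture (12-13 × 10^6 organisms/mL); 0.2 mL added to 5 mL buffered salt solution held 30 min at room temperature. At intervals from 0.5 to 30 min, a 3-mm loop was subcultured into nutrient broth and incubated at 37 °C for 7 days. Sterilization time is the shortest interval whose subculture gave no growth.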

[42] = test system: Pseudomonas aeruginosa; experiment: Sterilization time for contact germicidal efficiency (CGE) of salt was tested against Pseudomonas aeruginosa at pH 7.0, concentration 610 ppm; assay type: functional; method in brief: as §2
[43] = test system: Streptococcus pyogenes; experiment: Sterilization time for contact germicidal efficiency (CGE) of salt was tested against Streptococcus pyogenes at pH 7.0, concentration 610 ppm; assay type: functional; method in brief: as §2
[44] = test system: Staphylococcus aureus; experiment: Sterilization time for contact germicidal efficiency (CGE) of salt was tested against Staphylococcus aureus at pH 7.0, concentration 610 ppm; assay type: functional; method in brief: as §2

Hexadecyl-trimethyl-ammonium bromide
TIME [1]: 0.00833 h
MIC [2]: < 2 p.p.m.
MIC [3]: 64.3 p.p.m.
TIME [4]: 0.00833 h
TIME [5]: 0.00833 h
TIME [6]: 0.00833 h
MIC [7]: 128 p.p.m.
TIME [8]: 0.00833 h
TIME [9]: 0.00833 h
MIC [10]: < 2 p.p.m.
TIME [11]: 0.00833 h
TIME [12]: 0.00833 h
TIME [13]: 0.00833 h
MIC [14]: < 2 p.p.m.
TIME [15]: 0.00833 h

Cn1ccnc1 [1-METHYLIMIDAZOLE]
Time [16]: >30 min
Time [17]: >30 min
Time [18]: >30 min

CCCCCCCCCCCC(=O)OC[n+]1cccc(C(=O)NCC)c1.[Cl-]
MIC [19]: 1040 µg/mL
Time [20]: 0.5 min
MIC [21]: 522 µg/mL
Time [22]: 0.5 min
MIC [23]: 32.6 µg/mL
MIC [24]: 32.6 µg/mL
Time [25]: 3 min
MIC [14]: 130 µg/mL

CCCCCCCCCCCC(=O)OC[N+]12CCC(CC1)CC2.[Cl-]
MIC [19]: 1050 µg/mL
MIC [21]: 262 µg/mL
Time [26]: >30 min
Time [27]: 0.5 min
Time [28]: 0.5 min
Time [29]: 0.5 min
Time [30]: 0.5 min
Time [31]: 1 min
Time [32]: 0.5 min
Time [33]: 0.5 min
Time [34]: 3 min
Time [35]: 0.5 min
Time [36]: 1 min
MIC [23]: 4.1 µg/mL
MIC [24]: 32.8 µg/mL
Time [37]: 5 min
Time [38]: 2 min
MIC [14]: 16.4 µg/mL
Time [39]: 0.5 min
Time [40]: 3 min
Time [41]: 0.5 min

CCCCCCCCCCCC(=O)O [DODECANOATE]
Time [42]: >30 min
Time [43]: >30 min
Time [44]: >30 min
